According to ChEMBL document CHEMBL4308891, “Small molecules inhibit ex vivo tumor growth in bone” (Bioorg Med Chem, 2018):
Each block holds one compound with its values, some of them ahead of it. Active and inactive are the calls of the source. No cut-off for these calls is given here.

What was measured:
[1] = test system: MIA PaCa-2; test: Cytotoxicity against human MIAPaCa2 cells after 24 hrs; type: cell-based; conditions: mia paca-2, 24 h
[2] = test system: NCI-H460; test: Cytotoxicity against human NCI-H460 cells after 24 hrs; type: cell-based; conditions: nci-h460, 24 h
[3] = test system: MDA-MB-231; test: Antimigratory activity in human MDA-MB-231 cells at 10 uM after 9 hrs by wound healing assay; type: functional, cell-based
Outline: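 Confluent monolayers in 12-well plates were scratched with a micropipette tip, washed, then cultured in complete medium with compound. Gap width between wound edges was measured by microscopy in three random regions right after wounding and at 6 and 9 h.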

[4] = test system: Bone; test: Down regulation of RANKL expression in neonatal Swiss mouse calvariae bone co-cultured with human MDA-MB-231 cells measured on day 7 post treatment by SYBR green-dye based RT-qPCR analysis; type: functional, tissue-based; conditions: Bone element
Outline: (§1)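 Calvarial disk cultures ([…] Swiss pups) in BGJb plus 10% fetal calf serum were PBS-washed at day 7 and bead-homogenized in Qiazol. Aqueous-phase RNA was isolated, reverse-transcribed and run in triplicate real-time PCR with species-specific primers. Expression was normalized to ribosomal protein L32 mRNA. n = 3 or 4 cultures, ANOVA.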

[5] = test system: U-87 MG; test: Antiinvasive activity in human U87 cells at 5 uM by boyden chamber method; type: functional, cell-based; conditions: U-87MG ATCC
[6] = test system: MDA-MB-231; test: Down regulation of IL11 expression in human MDA-MB-231 cells co-cultured with neonatal Swiss mouse calvariae bone measured on day 7 post treatment by SYBR green-dye based RT-qPCR analysis relative to control; type: functional; outline: as §1
[7] = test system: MDA-MB-231; test: Effect on CTGF expression in human MDA-MB-231 cells co-cultured with neonatal Swiss mouse calvariae bone measured on day 7 post treatment by SYBR green-dye based RT-qPCR analysis; type: functional, cell-based; outline: as §1
[8] = test system: Bone; test: Effect on osteocalcin expression in neonatal Swiss mouse calvariae bone co-cultured with human MDA-MB-231 cells measured on day 7 post treatment by SYBR green-dye based RT-qPCR analysis; type: functional, tissue-based; conditions: Bone element; outline: as §1
[9] = test system: MDA-MB-231; test: Cytotoxicity against human MDA-MB-231 cells at 12.5 uM after 3 days by MTS assay; type: cell-based; conditions: mda-mb-231, 72 h
[10] = Inhibition of angiogenesis in human HRMEC assessed as inhibition of endothelial cell tube formation up to 10 uM after 8 hrs by microscopic analysis
Outline: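 Primary human retinal microvascular endothelial cells were grown on Matrigel in complete medium for 8 h, then tubule formation was measured. Significance was assessed by ANOVA.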

[11] = test system: MDA-MB-231; test: (§2) Ex vivo antitumor activity against human MDA-MB-231 cells co-cultured with neonatal Swiss mouse bone in BGJb medium assessed as inhibition of tumor growth at 5 uM administered simultaneously with cancer cells measured on day 7 post treatment by Gaussia luciferase reporter gene assay relative to control; type: functional
Outline: (§3)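 Calvariae from […] Swiss mouse pups were punched into 4 or 5 mm disks. Each was seeded with 1 x 10^4 tumor cells (lentiviral secreted Gaussia luciferase/GFP-blasticidin, FACS-sorted GFP+) in BGJb plus 10% fetal calf serum at 37°C, 5% CO2. After 24 h bones moved to fresh wells; medium changed every 2 days. Conditioned-medium luciferase read as RLU. Biological triplicate, mean ± SD, Welch's t-test.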

[12] = test system: MDA-MB-231; test: Antiinvasive activity in human MDA-MB-231 cells assessed as inhibition of cell invasion at 5 uM by boyden chamber method relative to control; type: functional
[13] = test system: MIA PaCa-2; test: Antiinvasive activity in human MIAPaCa2 cells at 5 uM by boyden chamber method; type: functional, cell-based
[14] = test system: Bone; test: Down regulation of TRAP expression in neonatal Swiss mouse calvariae bone co-cultured with human MDA-MB-231 cells measured on day 7 post treatment by SYBR green-dye based RT-qPCR analysis; type: functional, tissue-based; conditions: Bone element; outline: as §1
[15] = test system: MDA-MB-231; test: Effect on CCL2 expression in human MDA-MB-231 cells co-cultured with neonatal Swiss mouse calvariae bone measured on day 7 post treatment by SYBR green-dye based RT-qPCR analysis; type: functional, cell-based; outline: as §1
[16] = test system: MDA-MB-231; test: Down regulation of ENPP1 expression in human MDA-MB-231 cells co-cultured with neonatal Swiss mouse calvariae bone measured on day 7 post treatment by SYBR green-dye based RT-qPCR analysis relative to control; type: functional; outline: as §1
[17] = test system: MDA-MB-231; test: Cytotoxicity against human MDA-MB-231 cells at 0.625 to 5 uM after 24 hrs; type: cell-based; conditions: mda-mb-231, 24 h
[18] = test system: MDA-MB-231; test: (§4) Ex vivo antitumor activity against human MDA-MB-231 cells co-cultured with neonatal Swiss mouse bone in BGJb medium assessed as inhibition of tumor growth at 5 uM administered on day 2 post cancer cells addition measured on day 5 post treatment by Gaussia luciferase reporter gene assay relative to control; type: functional; outline: as §3
[19] = test system: MDA-MB-231; test: Antiinvasive activity in human MDA-MB-231 cells by boyden chamber method; type: functional, cell-based
[20] = test system: MDA-MB-231; test: Upregulation of Fas expression in human MDA-MB-231 cells co-cultured with neonatal Swiss mouse calvariae bone measured on day 7 post treatment by SYBR green-dye based RT-qPCR analysis; type: functional, cell-based; outline: as §1
[21] = test system: MDA-MB-231; test: Down regulation of IL-8 expression in human MDA-MB-231 cells co-cultured with neonatal Swiss mouse calvariae bone measured on day 7 post treatment by SYBR green-dye based RT-qPCR analysis; type: functional, cell-based; outline: as §1
[22] = test system: MDA-MB-231; test: Upregulation of BCL2L1 expression in human MDA-MB-231 cells co-cultured with neonatal Swiss mouse calvariae bone measured on day 7 post treatment by SYBR green-dye based RT-qPCR analysis; type: functional, cell-based; outline: as §1
[23] = test system: MDA-MB-231; test: as §2, with “5” for “7”; type: functional; outline: as §3
[24] = test system: MDA-MB-231; test: Effect on ICAM expression in human MDA-MB-231 cells co-cultured with neonatal Swiss mouse calvariae bone measured on day 7 post treatment by SYBR green-dye based RT-qPCR analysis; type: functional, cell-based; outline: as §1
[25] = test system: MDA-MB-231; test: Down regulation of FGF5 expression in human MDA-MB-231 cells co-cultured with neonatal Swiss mouse calvariae bone measured on day 7 post treatment by SYBR green-dye based RT-qPCR analysis; type: functional, cell-based; outline: as §1
[26] = test system: NCI-H460; test: Antiinvasive activity in human NCI-H460 cells at 5 uM by boyden chamber method; type: functional, cell-based
[27] = test system: Bone; test: Effect on Col1A1 expression in neonatal Swiss mouse calvariae bone co-cultured with human MDA-MB-231 cells measured on day 7 post treatment by SYBR green-dye based RT-qPCR analysis; type: functional, tissue-based; conditions: Bone element; outline: as §1
[28] = test system: U-87 MG; test: Cytotoxicity against human U87 cells after 24 hrs; type: cell-based; conditions: u-87mg atcc
[29] = test system: MDA-MB-231; test: as §4, with “day 7” for “day 5”; type: functional; outline: as §3

Activity [10]: Not Active
IC50 [19]: 2900 nM
Compound: Cc1ccc(N2C(=O)C3NN=C(c4ccc(Cl)cc4)C3C2c2cccc(F)c2)cc1Br (centres undefined)
Activity [1]: Non-Toxic
Activity [2]: Non-Toxic
Activity [3]: inactive
Activity [4]: Active
Activity [5]: inactive
Activity [6]: >80%
Activity [7]: inactive
Activity [8]: inactive
Activity [9]: Non-Toxic
TGI [11]: 60%
inhibition at 5 µM [12]: > 70%
Activity [13]: Active
Activity [14]: Active
Activity [15]: inactive
Activity [16]: 60%
Activity [17]: Non-Toxic
TGI [18]: 66%
Activity [19]: Dose-dependent effect
Activity [20]: Active
Activity [21]: Active
Activity [22]: Active
TGI [23]: 70%
Activity [24]: inactive
Activity [25]: inactive
Activity [26]: inactive
Activity [27]: inactive
Activity [28]: Non-Toxic
TGI [29]: 47%

Compound: CCCN1N=C(c2ccc(Cl)cc2)C2C1C(=O)N(c1ccc(C)c(Br)c1)C2c1cccc(F)c1 (centres undefined)
TGI [11]: Active
inhibition at 5 µM [12]: > 70%
TGI [18]: Active
TGI [23]: Active
TGI [29]: Active

Compound: Cc1ccc(N2C(=O)C3NN=C(c4ccc(Cl)cc4)C3C2c2cccc(C(F)(F)F)c2)cc1Br (centres undefined)
TGI [11]: Active
inhibition at 5 µM [12]: > 70%
TGI [18]: Active
TGI [23]: Active
TGI [29]: Active

Compound: Cc1ccc(N2C(=O)C3C(C(c4ccc(Cl)cc4)=NN3C(C)C)C2c2cccc(F)c2)cc1Br (centres undefined)
TGI [11]: Active
TGI [18]: Active
TGI [23]: Active
TGI [29]: Active

Compound: O=C1C2NN=C(c3ccc(Cl)cc3)C2C(c2cccc(F)c2)N1Cc1c[nH]c2ccccc12 (centres undefined)
TGI [11]: Active
inhibition at 5 µM [12]: 20%
TGI [18]: Active
TGI [23]: Active
TGI [29]: Active

Compound: O=C1C2NN=C(c3ccc(Cl)cc3)C2C(c2cccc(F)c2)N1CCc1cccnc1 (centres undefined)
TGI [11]: Active
inhibition at 5 µM [12]: 40%
TGI [18]: Active
TGI [23]: Active
TGI [29]: Active

Compound: CC(C)N1N=C(c2ccc(Cl)cc2)C2C(c3cccc(F)c3)N(CCc3c[nH]c4ccccc34)C(=O)C21 (centres undefined)
TGI [11]: 40%
inhibition at 5 µM [12]: > 70%
TGI [18]: Active
TGI [23]: Active
TGI [29]: 40%
